Measurements collected from several papers.
Protocols differ between the studies behind these lines.
CDK9: Cyclin-dependent kinase 9 (CDK9, Homo sapiens, UniProt P50750)
CDK9 with cyclin K: Cyclin-dependent kinase 9, with cyclin K (CDK9, Homo sapiens, UniProt P50750)
CDK9 with cyclin T1: Cyclin-dependent kinase 9, with cyclin T1 (CDK9, Homo sapiens, UniProt P50750)

SMILES	target	test	conditions	endpoint	value
Cc1ccc(C(=O)Nc2ccc(CN3CCN(C)CC3)c(C(F)(F)F)c2)cc1C#Cc1cnc2cccnn12	CDK9	enzyme activity, inhibitor	23.5 nM	remaining activity	96%
N#CCCc1ccc2c(c1)-c1[nH]c3ccc([N+](=O)[O-])cc3c1CC(=O)N2	CDK9 with cyclin K	cell-free assay	0.5 µM	remaining signal	23.7%
CN(C)C1CCN(CC#Cc2nn(C3CCCC3)c3nc(NCc4ccccc4)ncc23)C1 (centres unmarked)	CDK9 with cyclin T1	enzyme activity, inhibitor, FRET	10 µM	inhibition	-12%
COc1cc(-c2cc(-c3ccc(N4CCNCC4)cc3)cnc2C)cc(OC)c1OC	CDK9 with cyclin T1	enzyme activity, inhibitor	1 µM	inhibition	3%
c1ccc(CNc2nc(N3CCOc4ccccc43)nc3c2CCCC3)cc1	CDK9	target engagement in cells, inhibitor, chemoproteomics	20 mM	inhibition	-15.3%
CCOC(=O)c1cc2cc(-c3cc(C(=O)NCc4ccc(C(=O)O)cc4)nn3C)ccc2[nH]1	CDK9	cell-free assay, competition with immobilised ligand	0.1 µM	remaining binding	97%
Nc1ncnc2occ(-c3ccc(NC(=O)Nc4cc(C(F)(F)F)ccc4F)cc3)c12	CDK9	cell-free assay, inhibitor	20 µM	remaining signal	0.15%
Cc1ccc(Nc2nccc(N(C)c3ccc4c(C)n(C)nc4c3)n2)cc1S(N)(=O)=O	CDK9 with cyclin T1	enzyme activity, inhibitor	0.5 µM	remaining activity	91.5%
CN(C)CC#Cc1ccc(OCCCc2sc(N3CCc4cccc(C(=O)Nc5nc6ccccc6s5)c4C3)nc2C(=O)O)c(F)c1	CDK9	cell-free assay, competition with immobilised ligand	1 µM	remaining binding	94%
Cc1cc(NC(=O)c2cccc3cc(-c4cccc5[nH]nc(N)c45)ccc23)ccc1F	CDK9 with cyclin T1	enzyme activity, inhibitor	0.1 µM	activity vs control	106%
CN1CC(Oc2cnc(C#N)cc2-c2ccn3nc(NC(=O)C4CC4)cc3c2)C1	CDK9 with cyclin T1	enzyme activity, inhibitor	1 µM	inhibition	-15%
Cc1ccc(NC(=O)c2ccc(CN3CCN(C)CC3)cc2)cc1Nc1nc(-c2cccnc2)cs1	CDK9 with cyclin T1	cell-free assay	0.5 µM	remaining signal	99.2%
COc1cc(Cl)c(C(=O)N[C@@H](CN[C@H]2CC[C@@H](N)CC2)Cc2ccc(C#N)cc2)cc1-c1ccc(CN[C@H](C)c2ccc(C)cc2)o1	CDK9 with cyclin T1	enzyme activity, inhibitor	1 µM	remaining activity	99%
Cc1ccc(C(=O)NCc2ccsc2)cc1C#Cc1cn(C(C)C)c2ncnc(N)c12	CDK9 with cyclin T1	enzyme activity, inhibitor	1 µM	activity vs control	93%
O=C1NC(=O)c2cc(Nc3ccc(F)cc3)c(Nc3ccc(F)cc3)cc21	CDK9 with cyclin T1	cell-free assay	0.5 µM	remaining signal	95.4%
CCN(CC)CCNC(=O)c1c(C)[nH]c(/C=C2\C(=O)Nc3ccc(F)cc32)c1C	CDK9 with cyclin T1	enzyme activity, inhibitor	0.3 µM	inhibition	-7%

SMILES	target	test	conditions	endpoint	value
CCc1ccccc1C(=O)Nc1n[nH]c2c(C)c(F)c(C3C(C#N)=C(C)N(C)C(C)=C3C#N)cc12	CDK9	cell-free assay, competition with immobilised ligand	1 µM	remaining binding	94%
CC(C)(C)c1nc(-c2cccc(NS(=O)(=O)c3c(F)cccc3F)c2F)c(-c2ccnc(N)n2)s1	CDK9 with cyclin T1	enzyme activity, inhibitor, radiometric	1 µM	remaining activity	106%
Cc1ccc(NC(=O)c2ccc(C)c(C(F)(F)F)c2)cc1C#Cc1nn(C2CCC(O)CC2)c2ncnc(N)c12 (centres unmarked)	CDK9 with cyclin T1	cell-free assay	10 µM	remaining signal	113%
CNC(=O)c1cc(Oc2ccc(NC(=O)Nc3ccc(Cl)c(C(F)(F)F)c3)cc2)ccn1	CDK9 with cyclin T1	enzyme activity, inhibitor	0.3 µM	inhibition	-4%
CC(C)(C)c1nc2c(s1)c1nc(N)ncc1c1ccc(NS(=O)(=O)c3c(F)cccc3F)c(F)c12	CDK9 with cyclin K	enzyme activity, inhibitor, radiometric	1 µM	remaining activity	93%
O=C1Nc2ccc(Cl)cc2C1=Cc1cc(Cl)c(O)c(Cl)c1	CDK9 with cyclin T1	cell-free assay	0.5 µM	remaining signal	95.2%
CC(=O)N1CCC(c2ccc(C(=O)NC(=N)N)cc2C(F)(F)F)CC1	CDK9	cell-free assay, competition with immobilised ligand	1 µM	remaining binding	100%
Nc1nc(Nc2ccc(S(N)(=O)=O)cc2)sc1C(=O)c1ccccc1[N+](=O)[O-]	CDK9	enzyme activity, inhibitor	0.1 µM	inhibition	90 to 93%
CS(=O)(=O)NCC[C@H](NC(=O)c1cncc2c1cnn2-c1ccc(F)cc1)c1ccnc(S(C)(=O)=O)c1	CDK9	cell-free assay, competition with immobilised ligand	1 µM	remaining binding	100%
COc1cc(Nc2cnc(C#N)c(O[C@H](C)CN(C)C)n2)ncc1-c1cnn(C)c1	CDK9 with cyclin T1	enzyme activity, inhibitor, radiometric	1 µM	remaining activity	84%
c1ccc(N2CCN(Cc3nc4ccccc4[nH]3)CC2)nc1	CDK9	binding, competition with immobilised ligand	1 µM	remaining binding	100%
Cn1cncc1C1=CN(c2ncnc3[nH]cnc23)CCS1	CDK9	enzyme activity, inhibitor, radiometric	50 nM	inhibition	12.4%
CO[C@@H](C)c1c(Nc2ccc([C@H](N(C)C(=O)C3CCS(=O)(=O)CC3)C(F)(F)F)cc2)cnc2cc(Cl)nn12	CDK9	cell-free assay, competition with immobilised ligand	1 µM	remaining binding	85%
CS(=O)(=O)CCNCc1ccc(-c2ccc3ncnc(Nc4ccc(OCc5cccc(F)c5)c(Cl)c4)c3c2)o1	CDK9 with cyclin K	cell-free assay	0.5 µM	remaining signal	103%
O=C1CCc2cc(Nc3cc(OC4CCOCC4)c([N+](=O)[O-])cc3Cl)ccc2N1	CDK9	cell-free assay, competition with immobilised ligand	1 µM	remaining binding	97%
CS(=O)(=O)Nc1cccc(-c2csc(NC(=O)CSc3nc4nccnc4c(=O)n3CCc3ccccc3)n2)c1	CDK9 with cyclin K	enzyme activity, inhibitor	10 µM	inhibition	-1%
